Results: ChEMBL document CHEMBL1649065, “Solomonsterols A and B from Theonella swinhoei. The first example of C-24 and C-23 sulfated sterols from a marine source endowed with a PXR agonistic activity” (J Med Chem, 2011)
Active and inactive are the calls of the source. The calls are words filed in the database; no cut-off is given here.

How the values were obtained:
RAW264.7 [1] = experiment: Immunomodulatory activity in mouse RAW264.7 cells assessed as effect on TNFalpha mRNA expression at 10 to 50 uM by RT-PCR analysis; type: functional, cell-based
Method in brief: (§1)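 RAW264.7 macrophages incubated 24 h with 10 and 50 μM plus bacterial LPS; total RNA extracted with TRIZOL, 50 ng template amplified by SYBR Green real-time PCR (0.2 μM each primer, 40 cycles), triplicate reactions; CT normalised to GAPDH, relative expression as 2^-ΔΔCT.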

[2] = biological target: T1, PXR (nuclear receptor subfamily 1 group I member 2) (Homo sapiens, UniProt O75469); experiment: Transactivation of PXR in human HepG2 cells assessed as induction of luciferase activity at 50 uM by luciferase reporter gene assay relative to control; conditions: read-out: FC
T1 sequence (O75469 whole entry): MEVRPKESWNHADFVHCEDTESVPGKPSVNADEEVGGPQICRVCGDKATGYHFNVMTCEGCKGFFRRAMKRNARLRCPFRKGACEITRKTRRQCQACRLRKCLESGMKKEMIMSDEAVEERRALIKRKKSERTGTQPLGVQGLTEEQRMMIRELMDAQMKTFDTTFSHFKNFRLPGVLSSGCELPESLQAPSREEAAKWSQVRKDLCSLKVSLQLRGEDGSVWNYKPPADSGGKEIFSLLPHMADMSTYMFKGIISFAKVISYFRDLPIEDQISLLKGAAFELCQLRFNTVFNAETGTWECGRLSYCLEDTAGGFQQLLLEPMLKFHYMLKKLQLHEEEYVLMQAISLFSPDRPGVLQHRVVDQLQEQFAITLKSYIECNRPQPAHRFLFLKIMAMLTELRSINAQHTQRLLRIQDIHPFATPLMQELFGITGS

[3] = biological target: T2, Nuclear receptor subfamily 1 group I member 2 (Homo sapiens, UniProt O75469); experiment: Induction of PXR-mediated MDR1 gene expression in human HepG2 cells at 50 uM by RT-PCR analysis; type: cell-based; conditions: hepg2, 50 µM
T2 sequence (O75469 whole entry): T1 sequence (O75469 whole entry)
Method in brief: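 HepG2 hepatocytes treated with compound; mRNA quantified by SYBR Green real-time PCR in triplicate, CT normalised to GAPDH, relative expression computed as 2^-ΔΔCT.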

RAW264.7 [4] = experiment: Immunomodulatory activity in mouse RAW264.7 cells assessed as inhibition of IL1-beta mRNA expression at 50 uM by RT-PCR analysis; type: functional; method in brief: as §1
RAW264.7 [5] = experiment: Cytotoxicity against mouse RAW264.7 cells at 10 to 50 uM; type: cell-based; conditions: raw264.7, 50 µM
Method in brief: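 Murine macrophages exposed to 10 and 50 μM in presence of bacterial LPS; at end of experiment viability scored by trypan blue exclusion.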

Row | Compound | Activity (RAW264.7 [1]) | fold induction at 50 µM [2] | Activity [3] | inhibition at 50 µM (RAW264.7 [4]) | Activity (RAW264.7 [5])
1 | C[C@H](CCCOS(=O)(=O)[O-])[C@H]1CC[C@H]2[C@@H]3CC[C@H]4C[C@H](OS(=O)(=O)[O-])[C@@H](OS(=O)(=O)[O-])C[C@]4(C)[C@H]3CC[C@]12C.[Na+].[Na+].[Na+] [SOLOMONSTEROL A] | inactive | 4 | Active | 50% | Non-toxic
2 | C[C@H](CCOS(=O)(=O)[O-])[C@H]1CC[C@H]2[C@@H]3CC[C@H]4C[C@H](OS(=O)(=O)[O-])[C@@H](OS(=O)(=O)[O-])C[C@]4(C)[C@H]3CC[C@]12C.[Na+].[Na+].[Na+] [SOLOMONSTEROL B] | inactive | 4 | Active | 50% | Non-toxic
